In ChEMBL document CHEMBL3616400, “Design, Synthesis, and Evaluation of Triazole Derivatives That Induce Nrf2 Dependent Gene Products and Inhibit the Keap1-Nrf2 Protein-Protein Interaction” (J Med Chem, 2015):

Columns and labels:
[1] = target: Keap1/Nrf2 (Homo sapiens) (UniProt Q16236+Q14145); experiment: Inhibition of kelch domain of Keap1 (unknown origin) interaction to high affinity ETGE motif from Nrf2 unknown origin) at 100 uM by fluorescence polarization assay; assay type: protein assay
Summary of the method: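 Fluorescence polarization competition. Keap1 Kelch domain with fluorescein-labelled ETGE peptide FITC-β-DEETGEF-OH (β = β-alanine). Displacement measured with a fixed 100 µM inhibitor; percent inhibition reported.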

[2] = target: T1, Nuclear factor erythroid 2-related factor 2 (Mus musculus) (UniProt Q60795); experiment: Activation of Nrf2 in mouse Hepa1c1c7 cells assessed as induction of NQO1 production at 10 uM after 24 hrs by MTT colorimetric assay relative to control; assay type: cell-based
T1 sequence (whole entry): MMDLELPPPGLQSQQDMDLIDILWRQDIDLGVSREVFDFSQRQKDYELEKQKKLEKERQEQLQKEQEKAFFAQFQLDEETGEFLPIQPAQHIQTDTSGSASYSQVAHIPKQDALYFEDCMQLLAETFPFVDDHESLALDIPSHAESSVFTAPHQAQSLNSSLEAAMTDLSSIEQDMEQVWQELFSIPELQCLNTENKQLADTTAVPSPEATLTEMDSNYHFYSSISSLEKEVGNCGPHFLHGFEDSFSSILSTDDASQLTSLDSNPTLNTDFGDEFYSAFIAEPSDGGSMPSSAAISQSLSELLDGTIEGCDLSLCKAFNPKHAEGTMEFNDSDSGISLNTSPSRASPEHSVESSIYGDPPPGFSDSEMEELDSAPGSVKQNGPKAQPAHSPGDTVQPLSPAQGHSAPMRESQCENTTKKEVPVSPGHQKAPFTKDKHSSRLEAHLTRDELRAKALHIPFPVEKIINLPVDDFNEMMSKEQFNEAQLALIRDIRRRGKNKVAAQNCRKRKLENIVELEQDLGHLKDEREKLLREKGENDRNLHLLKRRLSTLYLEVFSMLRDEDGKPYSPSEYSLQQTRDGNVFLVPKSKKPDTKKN
Summary of the method: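 Hepa1c1c7 mouse hepatoma cells treated at a fixed 10 µM for 24 h. NQO1 enzyme activity read by colorimetric induction assay and expressed as fold induction over control.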

[3] = target: Keap1/Nrf2 (Homo sapiens, UniProt Q14145); experiment: Inhibition of kelch domain of Keap1 (unknown origin) interaction to high affinity ETGE motif from Nrf2 by fluorescence polarization assay; assay type: protein assay
Summary of the method: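 Competitive fluorescence polarization, dose-response format. Keap1 Kelch domain with fluorescein-labelled Nrf2 ETGE peptide FITC-β-DEETGEF-OH. EC50 derived from dose-response curves.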

[4] = target: T1, Nuclear factor erythroid 2-related factor 2 (Mus musculus); experiment: Activation of Nrf2 in mouse Hepa1c1c7 cells assessed as concentration required to 2 fold induction of NQO1 production after 24 hrs by MTT colorimetric assay; assay type: cell-based
Summary of the method: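 Hepa1c1c7 mouse hepatoma cells exposed to a concentration range for 24 h. NQO1 enzymatic activity measured by colorimetric induction assay. Value reported as CD, the concentration giving a two-fold increase in NQO1 activity.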

Keap1/Nrf2, sequence (Q16236 whole entry, the tested form may be a part): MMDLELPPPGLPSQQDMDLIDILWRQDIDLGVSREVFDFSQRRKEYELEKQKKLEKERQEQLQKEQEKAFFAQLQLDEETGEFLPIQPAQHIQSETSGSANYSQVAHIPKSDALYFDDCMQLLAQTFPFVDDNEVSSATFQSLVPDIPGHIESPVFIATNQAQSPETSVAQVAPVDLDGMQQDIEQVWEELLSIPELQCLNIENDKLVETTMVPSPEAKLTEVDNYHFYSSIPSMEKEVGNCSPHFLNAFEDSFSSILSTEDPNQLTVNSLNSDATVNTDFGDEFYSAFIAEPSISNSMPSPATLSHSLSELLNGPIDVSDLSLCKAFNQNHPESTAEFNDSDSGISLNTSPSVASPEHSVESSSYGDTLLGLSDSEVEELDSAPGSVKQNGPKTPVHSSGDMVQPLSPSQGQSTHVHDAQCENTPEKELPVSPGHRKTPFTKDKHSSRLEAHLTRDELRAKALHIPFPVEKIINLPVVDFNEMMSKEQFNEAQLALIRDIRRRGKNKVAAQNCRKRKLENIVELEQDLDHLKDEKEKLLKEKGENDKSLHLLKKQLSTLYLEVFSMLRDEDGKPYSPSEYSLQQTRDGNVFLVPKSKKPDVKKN
Keap1/Nrf2, sequence (Q14145 whole entry, the tested form may be a part): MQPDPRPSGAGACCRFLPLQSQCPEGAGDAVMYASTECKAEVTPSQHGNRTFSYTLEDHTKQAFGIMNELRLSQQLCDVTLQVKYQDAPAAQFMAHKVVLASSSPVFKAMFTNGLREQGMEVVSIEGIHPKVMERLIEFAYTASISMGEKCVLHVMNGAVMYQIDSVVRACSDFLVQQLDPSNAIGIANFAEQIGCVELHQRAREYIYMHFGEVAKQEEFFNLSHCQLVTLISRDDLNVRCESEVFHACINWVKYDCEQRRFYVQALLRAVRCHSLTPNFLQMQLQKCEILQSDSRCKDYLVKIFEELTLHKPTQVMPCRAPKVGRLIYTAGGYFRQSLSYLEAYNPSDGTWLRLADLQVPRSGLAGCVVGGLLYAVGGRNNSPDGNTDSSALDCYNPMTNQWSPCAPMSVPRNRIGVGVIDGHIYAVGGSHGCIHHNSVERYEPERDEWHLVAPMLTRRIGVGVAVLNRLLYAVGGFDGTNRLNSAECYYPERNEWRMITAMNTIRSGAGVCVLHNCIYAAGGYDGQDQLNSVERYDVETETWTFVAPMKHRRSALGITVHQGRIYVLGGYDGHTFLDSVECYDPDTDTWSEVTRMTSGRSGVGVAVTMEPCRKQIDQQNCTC
Keap1/Nrf2 (Homo sapiens), sequence (Q14145 whole entry, looked up, the tested form may be a part): as the sequence (Q14145 whole entry, the tested form may be a part) above
Keap1/Nrf2 (Homo sapiens), sequence (Q16236 whole entry, looked up, the tested form may be a part): as the sequence (Q16236 whole entry, the tested form may be a part) above

Structure (SMILES) | inhibition [1] | fold change (FC) [2] | EC50 [3] | CD [4]
O=[N+]([O-])c1cccc(-c2cn(-c3cccc(C(F)(F)F)c3)nn2)c1 | 66.9% | 2.54 | 22.6 µM | 
NC(=O)c1cccc(-c2cn(-c3cccc(C(=O)O)c3)nn2)c1 | 78.6% | 0.71 |  | 
NC(=O)c1cccc(-n2cc(-c3cccc([N+](=O)[O-])c3)nn2)c1 | 65.3% | 2.09 |  | 
NC(=O)c1ccc(-n2cc(-c3ccc([N+](=O)[O-])cc3)nn2)cc1 | 46.1% | 1.07 |  | 
NC(=O)c1ccc(-c2cn(-c3cccc([N+](=O)[O-])c3)nn2)cc1 | 2.34% | 1.33 |  | 
O=C(O)c1ccc(-n2cc(-c3cccc([N+](=O)[O-])c3)nn2)cc1 | 39.4% |  |  | 
O=[N+]([O-])c1ccc(-c2cn(-c3ccc([N+](=O)[O-])cc3)nn2)cc1 | 72.6% | 1 |  | 
Cc1c(-c2cnccn2)ssc1=S |  |  |  | 10.2 µM
NC(=O)c1ccc(-c2cn(-c3ccc(C(=O)O)cc3)nn2)cc1 |  | 0.79 |  | 
Cc1cccc(-n2cc(-c3cccc(-c4nnn[nH]4)c3)nn2)c1 | 30.4% | 0.88 |  | 
NC(=O)c1cccc(-c2cn(-c3cccc([N+](=O)[O-])c3)nn2)c1 | 32% | 2.06 |  | 
O=C(O)c1cccc(-n2cc(-c3ccc([N+](=O)[O-])cc3)nn2)c1 | 61% | 0.66 |  | 
CCOc1cccc(-n2cc(-c3cccc([N+](=O)[O-])c3)nn2)c1 | 69.3% | 2.48 | 11.3 µM | 
O=C(O)c1ccc(-c2cn(-c3cccc(C(=O)O)c3)nn2)cc1 | 89.6% | 0.47 |  | 
O=C(O)c1ccc(-c2cn(-c3ccc(C(=O)O)cc3)nn2)cc1 | 77.3% | 0.9 |  | 
CCOc1cccc(-n2cc(-c3cccc(C#N)c3)nn2)c1 | 24.5% | 1.3 |  | 
CN(C)c1cccc(-n2cc(-c3cccc([N+](=O)[O-])c3)nn2)c1 | 65.4% | 2.91 | 12.7 µM | 2 µM
NC(=O)c1ccc(-n2cc(-c3cccc(C(=O)O)c3)nn2)cc1 | 87.6% | 0.91 |  | 
NC(=O)c1cccc(-c2cn(-c3ccc(C(=O)O)cc3)nn2)c1 | 70.7% | 0.81 |  | 
NC(=O)c1ccc(-c2cn(-c3cccc(C(N)=O)c3)nn2)cc1 | 43.7% | 1.02 |  | 

Structure (SMILES) | inhibition [1] | fold change (FC) [2] | EC50 [3] | CD [4]
CSc1cccc(-n2cc(-c3cccc([N+](=O)[O-])c3)nn2)c1 | 77.7% | 2.95 | 38.5 µM | 
NC(=O)c1cccc(-c2cn(-c3cccc(C(N)=O)c3)nn2)c1 | 65.3% |  |  | 
O=C(O)c1ccc(-c2cn(-c3cccc([N+](=O)[O-])c3)nn2)cc1 | 87.5% | 1.06 |  | 
CCOc1cccc(-n2cc(-c3cccc(-c4nnn[nH]4)c3)nn2)c1 | 39.6% | 1.31 |  | 
Cc1cccc(-n2cc(-c3cccc(C#N)c3)nn2)c1 | 49.7% | 1.69 |  | 
O=C(O)c1ccc(-c2cn(-c3ccc([N+](=O)[O-])cc3)nn2)cc1 | 83.8% | 0.89 |  | 
O=[N+]([O-])c1cccc(-c2cn(-c3cccc(Br)c3)nn2)c1 | 68.2% | 2.94 | 24.5 µM | 1.2 µM
O=[N+]([O-])c1cccc(-c2cn(-c3cccc(F)c3)nn2)c1 | 42.6% | 2.27 |  | 
O=[N+]([O-])c1cccc(-c2cn(-c3cccc(Cl)c3)nn2)c1 | 60.4% | 2.5 | 8.8 µM | 0.7 µM
NC(=O)c1ccc(-c2cn(-c3cccc(C(=O)O)c3)nn2)cc1 |  | 0.79 |  | 
O=[N+]([O-])c1cccc(-c2cn(-c3ccc4c(c3)OCO4)nn2)c1 | 67.2% | 2.24 | 15 µM | 
N#Cc1cccc(-c2cn(-c3cccc(I)c3)nn2)c1 | 21.9% | 1.53 |  | 
N#Cc1cccc(-c2cn(-c3cccc(C#N)c3)nn2)c1 | 58.8% | 1.92 |  | 
O=[N+]([O-])c1cccc(-c2cn(-c3cccc([N+](=O)[O-])c3)nn2)c1 | 81% | 2.3 | 11.5 µM | 
Ic1cccc(-n2cc(-c3cccc(-c4nnn[nH]4)c3)nn2)c1 | 51.5% | 1.03 |  | 
Clc1cccc(-n2cc(-c3cccc(-c4nnn[nH]4)c3)nn2)c1 | 40.7% | 1.24 |  | 
N#Cc1cccc(-n2cc(-c3cccc([N+](=O)[O-])c3)nn2)c1 | 36.8% | 2.33 |  | 
N#Cc1cccc(-c2cn(-c3cccc([N+](=O)[O-])c3)nn2)c1 | 59.4% | 2.1 |  | 
N#Cc1cccc(-c2cn(-c3cccc(Cl)c3)nn2)c1 | 19.9% | 2.39 |  | 
NC(=O)c1ccc(-n2cc(-c3ccc(C(=O)O)cc3)nn2)cc1 | 76.5% | 0.86 |  | 

Structure (SMILES) | inhibition [1] | fold change (FC) [2] | EC50 [3] | CD [4]
COc1cccc(-n2cc(-c3cccc([N+](=O)[O-])c3)nn2)c1 | 68.2% | 2.56 | 15 µM | 4.7 µM
NC(=O)c1ccc(-c2cn(-c3ccc([N+](=O)[O-])cc3)nn2)cc1 |  | 1.02 |  | 
O=[N+]([O-])c1ccc(-c2cn(-c3cccc([N+](=O)[O-])c3)nn2)cc1 | 46.5% | 1.81 |  | 
O=C(O)c1ccc(-n2cc(-c3ccc([N+](=O)[O-])cc3)nn2)cc1 | 81.3% | 0.99 |  | 
NC(=O)c1ccc(-n2cc(-c3cccc([N+](=O)[O-])c3)nn2)cc1 | 64.5% | 2.08 |  | 
O=C(O)c1ccc(-n2cc(-c3cccc(-c4nnn[nH]4)c3)nn2)cc1 | 70% | 1 |  | 
O=C(O)c1cccc(-c2cn(-c3ccc([N+](=O)[O-])cc3)nn2)c1 | 82.3% | 1.14 |  | 
O=[N+]([O-])c1cccc(-n2cc(-c3cccc(-c4nnn[nH]4)c3)nn2)c1 | 71.1% | 1.75 |  | 
NC(=O)c1ccc(-c2cn(-c3ccc(C(N)=O)cc3)nn2)cc1 |  | 0.98 |  | 
NC(=O)c1cccc(-n2cc(-c3cccc(C(=O)O)c3)nn2)c1 | 96.3% | 1.07 |  | 
O=C(O)c1cccc(-c2cn(-c3cccc([N+](=O)[O-])c3)nn2)c1 | 63.8% | 0.85 |  | 
N#Cc1cccc(-c2cn(-c3ccc(C(=O)O)cc3)nn2)c1 | 52.8% | 0.98 |  | 
c1cc(-c2cn(-c3cccc(-c4nnn[nH]4)c3)nn2)cc(-c2nnn[nH]2)c1 | 13.7% | 0.84 |  | 
NC(=O)c1cccc(-c2cn(-c3ccc([N+](=O)[O-])cc3)nn2)c1 | 48% | 1.05 |  | 
O=[N+]([O-])c1ccc(-n2cc(-c3cccc([N+](=O)[O-])c3)nn2)cc1 | 74.8% | 3.38 |  | 
NC(=O)c1cccc(-n2cc(-c3ccc(C(=O)O)cc3)nn2)c1 | 15.4% | 0.95 |  | 
NC(=O)c1cccc(-n2cc(-c3ccc([N+](=O)[O-])cc3)nn2)c1 | 62.2% | 0.98 |  | 
O=C(O)c1cccc(-c2cn(-c3cccc(C(=O)O)c3)nn2)c1 | 82.3% | 0.86 |  | 
